“And” between values parts separate entries of the source, which are not always exact repeats. Equal entries are not always repeated.
Experiments:
Fibroblast = assay: Multiplex assay against human fibroblast; format: toxicity, cell-based
Method in brief: (§1)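 At seeding, live cells were stained with Hoechst33342, BioTracker Green Microtubule Cytoskeleton Dye, MitoTracker Red and Annexin V Alexa Fluor 680. After compound addition they were imaged on a CQ1 microscope at 37°C and 5% CO2, and CellPathfinder machine-learning gating sorted them into Hoechst high-intensity objects or normal cells, with normal cells further split into healthy, pyknosed or fragmented nuclei and pyknosed cells into mitotic or apoptotic. Tubulin, mitochondrial-mass and membrane-permeability phenotypes are given as per cents of cells with healthy nuclei.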

U2OS = assay: Multiplex assay against U2OS; format: toxicity, cell-based; details: human; method in brief: as §1
[1] = 12 h, 1 µM, compound concentration 1 uM
[2] = 12 h, 10 µM, compound concentration 10 uM
[3] = 24 h, 1 µM, compound concentration 1 uM
[4] = 24 h, 10 µM, compound concentration 10 uM
[5] = 48 h, 1 µM, compound concentration 1 uM
[6] = 48 h, 10 µM, compound concentration 10 uM

Cc1onc(-c2ccccc2Cl)c1C(=O)N(C)c1ccc(Cl)cc1
Population Apoptotic (%) (Fibroblast; [1]): 60% and 35% | Population Fragmented Nuclei (%) (Fibroblast; [1]): 17% and 22% | Population Healthy Nuclei (%) (Fibroblast; [1]): 68% and 50% | Population Hoechst High Intensity Objects (%) (Fibroblast; [1]): 7% and 9% | Population Membrane Permeable-Phenotype (%) (Fibroblast; [1]): 0% and 6% | Population Mitochondria Different-Phenotype (%) (Fibroblast; [1]): 7% and 8% | Population Mitotic Cells (%) (Fibroblast; [1]): 39% and 65% | Population Normal (%) (Fibroblast; [1]): 92% and 90% | Population Pyknosed Nuclei (%) (Fibroblast; [1]): 13% and 27% | Population Tubulin-Different-Phenotype (%) (Fibroblast; [1]): 23% and 63% | Total Cell Count (Fibroblast; [1]): 178 and 161 | Population Apoptotic (%) (Fibroblast; [2]): 36% and 37% | Population Fragmented Nuclei (%) (Fibroblast; [2]): 16% and 24% | Population Healthy Nuclei (%) (Fibroblast; [2]): 70% and 48% | Population Hoechst High Intensity Objects (%) (Fibroblast; [2]): 2% and 3% | Population Membrane Permeable-Phenotype (%) (Fibroblast; [2]): 2% and 5% | Population Mitochondria Different-Phenotype (%) (Fibroblast; [2]): 6% and 11% | Population Mitotic Cells (%) (Fibroblast; [2]): 63% and 62% | Population Normal (%) (Fibroblast; [2]): 97% and 96% | Population Pyknosed Nuclei (%) (Fibroblast; [2]): 13% and 27% | Population Tubulin-Different-Phenotype (%) (Fibroblast; [2]): 29% and 64% | Total Cell Count (Fibroblast; [2]): 144 and 151 | Population Apoptotic (%) (Fibroblast; [3]): 44% and 39% | Population Fragmented Nuclei (%) (Fibroblast; [3]): 18% and 22% | Population Healthy Nuclei (%) (Fibroblast; [3]): 65% and 54% | Population Hoechst High Intensity Objects (%) (Fibroblast; [3]): 7% and 12% | Population Membrane Permeable-Phenotype (%) (Fibroblast; [3]): 0% and 8% | Population Mitochondria Different-Phenotype (%) (Fibroblast; [3]): 1% and 4% | Population Mitotic Cells (%) (Fibroblast; [3]): 55% and 60% | Population Normal (%) (Fibroblast; [3]): 92% and 87% | Population Pyknosed Nuclei (%) (Fibroblast; [3]): 16% and 23% | Total Cell Count (Fibroblast; [3]): 178 and 182 | Population Apoptotic (%) (Fibroblast; [4]): 20% and 54% | Population Fragmented Nuclei (%) (Fibroblast; [4]): 16% and 21% | Population Healthy Nuclei (%) (Fibroblast; [4]): 76% and 55% | Population Hoechst High Intensity Objects (%) (Fibroblast; [4]): 2% and 4% | Population Membrane Permeable-Phenotype (%) (Fibroblast; [4]): 1% and 6% | Population Mitochondria Different-Phenotype (%) (Fibroblast; [4]): 4% and 6% | Population Mitotic Cells (%) (Fibroblast; [4]): 80% and 45% | Population Normal (%) (Fibroblast; [4]): 97% and 95% | Population Tubulin-Different-Phenotype (%) (Fibroblast; [4]): 32% and 59% | Total Cell Count (Fibroblast; [4]): 134 and 149 | Population Apoptotic (%) (Fibroblast; [5]): 76% and 48% | Population Fragmented Nuclei (%) (Fibroblast; [5]): 26% and 28% | Population Healthy Nuclei (%) (Fibroblast; [5]): 62% and 54% | Population Hoechst High Intensity Objects (%) (Fibroblast; [5]): 9% and 11% | Population Membrane Permeable-Phenotype (%) (Fibroblast; [5]): 0% and 10% | Population Mitochondria Different-Phenotype (%) (Fibroblast; [5]): 1% and 6% | Population Mitotic Cells (%) (Fibroblast; [5]): 23% and 51% | Population Normal (%) (Fibroblast; [5]): 90% and 88% | Population Pyknosed Nuclei (%) (Fibroblast; [5]): 10% and 17% | Population Tubulin-Different-Phenotype (%) (Fibroblast; [5]): 22% and 51% | Total Cell Count (Fibroblast; [5]): 185 and 188 | Population Apoptotic (%) (Fibroblast; [6]): 44% and 65% | Population Fragmented Nuclei (%) (Fibroblast; [6]): 25% and 31% | Population Healthy Nuclei (%) (Fibroblast; [6]): 68% and 55% | Population Hoechst High Intensity Objects (%) (Fibroblast; [6]): 4% and 1% | Population Membrane Permeable-Phenotype (%) (Fibroblast; [6]): 0% and 8% | Population Mitochondria Different-Phenotype (%) (Fibroblast; [6]): 3% and 6% | Population Mitotic Cells (%) (Fibroblast; [6]): 55% and 35% | Population Normal (%) (Fibroblast; [6]): 95% and 98% | Population Pyknosed Nuclei (%) (Fibroblast; [6]): 6% and 12% | Population Tubulin-Different-Phenotype (%) (Fibroblast; [6]): 34% and 53% | Total Cell Count (Fibroblast; [6]): 141 and 166 | Population Apoptotic (%) (U2OS; [1]): 82% and 78% | Population Fragmented Nuclei (%) (U2OS; [1]): 26% and 10% | Population Healthy Nuclei (%) (U2OS; [1]): 67% and 79% | Population Hoechst High Intensity Objects (%) (U2OS; [1]): 0% and 1% | Population Membrane Permeable-Phenotype (%) (U2OS; [1]): 3% and 4% | Population Mitochondria Different-Phenotype (%) (U2OS; [1]): 2% and 1% | Population Mitotic Cells (%) (U2OS; [1]): 17% and 21% | Population Normal (%) (U2OS; [1]): 99% and 98% | Population Pyknosed Nuclei (%) (U2OS; [1]): 6% and 10% | Population Tubulin-Different-Phenotype (%) (U2OS; [1]): 1% and 3% | Total Cell Count (U2OS; [1]): 277 and 136 | Population Apoptotic (%) (U2OS; [2]): 79% and 77% | Population Fragmented Nuclei (%) (U2OS; [2]): 28% and 24% | Population Healthy Nuclei (%) (U2OS; [2]): 58% and 56% | Population Hoechst High Intensity Objects (%) (U2OS; [2]): 4% and 0% | Population Membrane Permeable-Phenotype (%) (U2OS; [2]): 12% and 7% | Population Mitochondria Different-Phenotype (%) (U2OS; [2]): 5% and 6% | Population Mitotic Cells (%) (U2OS; [2]): 20% and 22% | Population Normal (%) (U2OS; [2]): 95% and 99% | Population Pyknosed Nuclei (%) (U2OS; [2]): 12% and 19% | Population Tubulin-Different-Phenotype (%) (U2OS; [2]): 5% and 4% | Total Cell Count (U2OS; [2]): 244 and 113 | Population Apoptotic (%) (U2OS; [3]): 100% and 83% | Population Fragmented Nuclei (%) (U2OS; [3]): 23% and 11% | Population Healthy Nuclei (%) (U2OS; [3]): 70% and 81% | Population Hoechst High Intensity Objects (%) (U2OS; [3]): 0% and 1% | Population Membrane Permeable-Phenotype (%) (U2OS; [3]): 2% and 4% | Population Mitochondria Different-Phenotype (%) (U2OS; [3]): 2% and 5% | Population Mitotic Cells (%) (U2OS; [3]): 0% and 16% | Population Normal (%) (U2OS; [3]): 99% and 98% | Population Pyknosed Nuclei (%) (U2OS; [3]): 5% and 7% | Population Tubulin-Different-Phenotype (%) (U2OS; [3]): 0% and 2% | Total Cell Count (U2OS; [3]): 328 and 168 | Population Apoptotic (%) (U2OS; [4]): 72% and 64%
